Results as given in ChEMBL document CHEMBL1153560, “In vitro activities of doripenem and six comparator drugs against 423 aerobic and anaerobic bacterial isolates from infected diabetic foot wounds” (2008).
Values after ≈ are worked out from the molar mass of the structure shown.

Key:
Assay type in all cases: functional
[1] = system: Prevotella bivia; assay: Antibacterial activity against Prevotella bivia isolated from patient with diabetic foot infection after 44 to 48 hrs by agar dilution method
Method in brief: (§1)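 CLSI M11-A7 agar dilution: serial twofold drug dilutions made on the test day and added to molten agar. Spots of 10^5 CFU were applied by replicator, with drug-free control plates inoculated before and after each set. Incubation was 44 to 48 h at 37°C in an anaerobic chamber. MIC was the lowest concentration giving no growth or a marked change in growth versus controls.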

[2] = system: Clostridium perfringens; assay: Antibacterial activity against Clostridium perfringens isolated from patient with diabetic foot infection after 44 to 48 hrs by agar dilution method
Method in brief: (§2)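 Agar dilution per CLSI M11-A7. Twofold drug dilutions made on the test day and added to molten agar. Replicator-applied inoculum of 10^5 CFU/spot. Drug-free control plates inoculated before and after each drug set. Incubation at 37°C for 44 to 48 h, anaerobic chamber. MIC taken as the lowest concentration giving no growth or a marked change in growth versus controls.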

[3] = system: Anaerocolumna aminovalerica; assay: Antibacterial activity against Clostridium aminovalericum isolated from patient with diabetic foot infection after 44 to 48 hrs by agar dilution method; method in brief: as §1
[4] = system: Clostridium cadaveris; assay: Antibacterial activity against Clostridium cadaveris isolated from patient with diabetic foot infection after 44 to 48 hrs by agar dilution method; method in brief: as §1
[5] = system: [Clostridium] innocuum; assay: Antibacterial activity against Clostridium innocuum isolated from patient with diabetic foot infection after 44 to 48 hrs by agar dilution method; method in brief: as §1
[6] = system: Lacrimispora sphenoides; assay: Antibacterial activity against Clostridium sphenoides isolated from patient with diabetic foot infection after 44 to 48 hrs by agar dilution method; method in brief: as §1
[7] = system: Cutibacterium acnes; assay: Antibacterial activity against Propionibacterium acnes isolated from patient with diabetic foot infection after 44 to 48 hrs by agar dilution method; method in brief: as §1
[8] = system: Anaerococcus prevotii; assay: Antibacterial activity against Anaerococcus prevotii isolated from patient with diabetic foot infection after 44 to 48 hrs by agar dilution method; method in brief: as §1
[9] = system: Anaerococcus tetradius; assay: Antibacterial activity against Anaerococcus tetradius isolated from patient with diabetic foot infection after 44 to 48 hrs by agar dilution method; method in brief: as §1
[10] = system: Finegoldia magna; assay: Antibacterial activity against Finegoldia magna isolated from patient with diabetic foot infection after 44 to 48 hrs by agar dilution method; method in brief: as §1
[11] = system: Peptoniphilus asaccharolyticus; assay: Antibacterial activity against Peptoniphilus asaccharolyticus isolated from patient with diabetic foot infection after 44 to 48 hrs by agar dilution method; method in brief: as §1
[12] = system: Peptostreptococcus anaerobius; assay: Antibacterial activity against Peptostreptococcus anaerobius isolated from patient with diabetic foot infection after 44 to 48 hrs by agar dilution method; method in brief: as §1
[13] = system: Parvimonas micra; assay: Antibacterial activity against Peptostreptococcus micros isolated from patient with diabetic foot infection after 44 to 48 hrs by agar dilution method; method in brief: as §1
[14] = system: Bacteroides fragilis; assay: Antibacterial activity against Bacteroides fragilis isolated from patient with diabetic foot infection after 44 to 48 hrs by agar dilution method; method in brief: as §1
[15] = system: Bacteroides caccae; assay: Antibacterial activity against Bacteroides caccae isolated from patient with diabetic foot infection after 44 to 48 hrs by agar dilution method; method in brief: as §1
[16] = system: Bacteroides ovatus; assay: Antibacterial activity against Bacteroides ovatus isolated from patient with diabetic foot infection after 44 to 48 hrs by agar dilution method; method in brief: as §1
[17] = system: Bacteroides fragilis; assay: Antibacterial activity against Bacteroides fragilis isolated from patient with diabetic foot infection assessed as percent resistant isolates after 44 to 48 hrs by agar dilution method; method in brief: as §2
[18] = system: Bacteroides caccae; assay: Antibacterial activity against Bacteroides caccae isolated from patient with diabetic foot infection assessed as percent resistant isolates after 44 to 48 hrs by agar dilution method; method in brief: as §2
[19] = system: Bacteroides thetaiotaomicron; assay: Antibacterial activity against Bacteroides thetaiotaomicron isolated from patient with diabetic foot infection assessed as percent resistant isolates after 44 to 48 hrs by agar dilution method; method in brief: as §2
[20] = system: Bacteroides uniformis; assay: Antibacterial activity against Bacteroides uniformis isolated from patient with diabetic foot infection after 44 to 48 hrs by agar dilution method; method in brief: as §1
[21] = system: Phocaeicola vulgatus; assay: Antibacterial activity against Bacteroides vulgatus isolated from patient with diabetic foot infection after 44 to 48 hrs by agar dilution method; method in brief: as §1
[22] = system: Porphyromonas asaccharolytica; assay: Antibacterial activity against Porphyromonas asaccharolyticus isolated from patient with diabetic foot infection after 44 to 48 hrs by agar dilution method; method in brief: as §1
[23] = system: Porphyromonas somerae; assay: Antibacterial activity against Porphyromonas somerae isolated from patient with diabetic foot infection after 44 to 48 hrs by agar dilution method; method in brief: as §1
[24] = system: Bacteroides uniformis; assay: Antibacterial activity against Bacteroides uniformis isolated from patient with diabetic foot infection assessed as percent resistant isolates after 44 to 48 hrs by agar dilution method; method in brief: as §2
[25] = system: Parabacteroides merdae; assay: Antibacterial activity against Parabacteroides merdae isolated from patient with diabetic foot infection assessed as percent resistant isolates after 44 to 48 hrs by agar dilution method; method in brief: as §2
[26] = system: Porphyromonas asaccharolytica; assay: Antibacterial activity against Porphyromonas asaccharolyticus isolated from patient with diabetic foot infection assessed as percent resistant isolates after 44 to 48 hrs by agar dilution method; method in brief: as §2
[27] = system: Porphyromonas somerae; assay: Antibacterial activity against Porphyromonas somerae isolated from patient with diabetic foot infection assessed as percent resistant isolates after 44 to 48 hrs by agar dilution method; method in brief: as §2
[28] = system: Prevotella bivia; assay: Antibacterial activity against Prevotella bivia isolated from patient with diabetic foot infection assessed as percent resistant isolates after 44 to 48 hrs by agar dilution method; method in brief: as §2
[29] = system: Anaerocolumna aminovalerica; assay: Antibacterial activity against Clostridium aminovalericum isolated from patient with diabetic foot infection assessed as percent resistant isolates after 44 to 48 hrs by agar dilution method; method in brief: as §2
[30] = system: Lacrimispora sphenoides; assay: Antibacterial activity against Clostridium sphenoides isolated from patient with diabetic foot infection assessed as percent resistant isolates after 44 to 48 hrs by agar dilution method; method in brief: as §2
[31] = system: Cutibacterium acnes; assay: Antibacterial activity against Propionibacterium acnes isolated from patient with diabetic foot infection assessed as percent resistant isolates after 44 to 48 hrs by agar dilution method; method in brief: as §2
[32] = system: Anaerococcus prevotii; assay: Antibacterial activity against Anaerococcus prevotii isolated from patient with diabetic foot infection assessed as percent resistant isolates after 44 to 48 hrs by agar dilution method; method in brief: as §2
[33] = system: Peptoniphilus asaccharolyticus; assay: Antibacterial activity against Peptoniphilus asaccharolyticus isolated from patient with diabetic foot infection assessed as percent resistant isolates after 44 to 48 hrs by agar dilution method; method in brief: as §2
[34] = system: Peptostreptococcus anaerobius; assay: Antibacterial activity against Peptostreptococcus anaerobius isolated from patient with diabetic foot infection assessed as percent resistant isolates after 44 to 48 hrs by agar dilution method; method in brief: as §2
[35] = system: Parvimonas micra; assay: Antibacterial activity against Peptostreptococcus micros isolated from patient with diabetic foot infection assessed as percent resistant isolates after 44 to 48 hrs by agar dilution method; method in brief: as §2
[36] = system: Anaerococcus vaginalis; assay: Antibacterial activity against Anaerococcus vaginalis isolated from patient with diabetic foot infection after 44 to 48 hrs by agar dilution method; method in brief: as §1
[37] = system: Anaerococcus vaginalis; assay: Antibacterial activity against Anaerococcus vaginalis isolated from patient with diabetic foot infection assessed as percent resistant isolates after 44 to 48 hrs by agar dilution method; method in brief: as §2

C[C@@H](O)[C@H]1C(=O)N2C(C(=O)O)=C(SCCNC=N)C[C@H]12 [IMIPENEM ANHYDROUS]
MIC50 [1]: 0.03 µg/mL (≈ 0.1 µM) | MIC90 [1]: 0.03 µg/mL (≈ 0.1 µM) | MIC50 [2]: 0.06 µg/mL (≈ 0.2 µM) | MIC90 [2]: 0.125 µg/mL (≈ 0.418 µM) | MIC50 [3]: 0.25 µg/mL (≈ 0.835 µM) | MIC90 [3]: 2 µg/mL (≈ 6.68 µM) | MIC50 [4]: 0.25 µg/mL (≈ 0.835 µM) | MIC90 [4]: 2 µg/mL (≈ 6.68 µM) | MIC50 [5]: 0.25 µg/mL (≈ 0.835 µM) | MIC90 [5]: 2 µg/mL (≈ 6.68 µM) | MIC50 [6]: 0.25 µg/mL (≈ 0.835 µM) | MIC90 [6]: 2 µg/mL (≈ 6.68 µM) | MIC50 [7]: ≤ 0.015 µg/mL | MIC90 [7]: ≤ 0.015 µg/mL | MIC50 [8]: ≤ 0.015 µg/mL | MIC90 [8]: 0.03 µg/mL (≈ 0.1 µM) | MIC50 [9]: ≤ 0.015 µg/mL | MIC90 [9]: 0.03 µg/mL (≈ 0.1 µM) | MIC50 [10]: 0.03 µg/mL (≈ 0.1 µM) | MIC90 [10]: 0.06 µg/mL (≈ 0.2 µM) | MIC50 [11]: ≤ 0.015 µg/mL | MIC90 [11]: 0.03 µg/mL (≈ 0.1 µM) | MIC50 [12]: 0.03 µg/mL (≈ 0.1 µM) | MIC90 [12]: 0.06 µg/mL (≈ 0.2 µM) | MIC50 [13]: 0.03 µg/mL (≈ 0.1 µM) | MIC90 [13]: 0.06 µg/mL (≈ 0.2 µM) | MIC50 [14]: 0.125 µg/mL (≈ 0.418 µM) | MIC90 [14]: 0.125 µg/mL (≈ 0.418 µM) | MIC50 [15]: 0.5 µg/mL (≈ 1.67 µM) | MIC90 [15]: 1 µg/mL (≈ 3.34 µM) | MIC50 [16]: 0.5 µg/mL (≈ 1.67 µM) | MIC90 [16]: 1 µg/mL (≈ 3.34 µM) | Activity [17]: 0% | Activity [18]: 0% | Activity [19]: 0% | MIC50 [20]: 0.5 µg/mL (≈ 1.67 µM) | MIC90 [20]: 1 µg/mL (≈ 3.34 µM) | MIC50 [21]: 0.5 µg/mL (≈ 1.67 µM) | MIC90 [21]: 1 µg/mL (≈ 3.34 µM) | MIC50 [22]: < 0.015 µg/mL | MIC90 [22]: ≤ 0.015 µg/mL | MIC50 [23]: < 0.015 µg/mL | MIC90 [23]: ≤ 0.015 µg/mL | Activity [24]: 0% | Activity [25]: 0% | Activity [26]: 0% | Activity [27]: 0% | Activity [28]: 0% | Activity [29]: 0% | Activity [30]: 0% | Activity [31]: 0% | Activity [32]: 0% | Activity [33]: 0% | Activity [34]: 0% | Activity [35]: 0% | MIC50 [36]: ≤ 0.015 µg/mL | MIC90 [36]: 0.03 µg/mL (≈ 0.1 µM) | Activity [37]: 0%
